The values below come from paper PMC9444296 (Investigative Radiology, 2022).

Like-named read-outs stand apart in the source and are kept apart here. Where no end group is shown, it is not given here.

Series [1] is described as follows: Metabolic pathway study in human liver microsomes. Conditions: 120 minutes. Format: in vitro ADME. In general terms: Liver microsomes are vesicles of endoplasmic reticulum, rich in cytochrome P450 enzymes.
A short description of series [2]: Hepatocyte metabolic stability, negative and positive controls. Format: in vitro ADME. Conditions: hepatocyte incubation.
Series [3] addresses EDB protein fragment (Homo sapiens, UniProt P02751). Conditions: cited from earlier work.
The target of series [4] is CYP2C9 (Homo sapiens, UniProt P11712). Description: CYP2C9 inhibition in human liver microsomes. Conditions: CYP2C9, positive control selective inhibitor, human liver microsomes.
Sequence of CYP2C9 (P11712 whole entry): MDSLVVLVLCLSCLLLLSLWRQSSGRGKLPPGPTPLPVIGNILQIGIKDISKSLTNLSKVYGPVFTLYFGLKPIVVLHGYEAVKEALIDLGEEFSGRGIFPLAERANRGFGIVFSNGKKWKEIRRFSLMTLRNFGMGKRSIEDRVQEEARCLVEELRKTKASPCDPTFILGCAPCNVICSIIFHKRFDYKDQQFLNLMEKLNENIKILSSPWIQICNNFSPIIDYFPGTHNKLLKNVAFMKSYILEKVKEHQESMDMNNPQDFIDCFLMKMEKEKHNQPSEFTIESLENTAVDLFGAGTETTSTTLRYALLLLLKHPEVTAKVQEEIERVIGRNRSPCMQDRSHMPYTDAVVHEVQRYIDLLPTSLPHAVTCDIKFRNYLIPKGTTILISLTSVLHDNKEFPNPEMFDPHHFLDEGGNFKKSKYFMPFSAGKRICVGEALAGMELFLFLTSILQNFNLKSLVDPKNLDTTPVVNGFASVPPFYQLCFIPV
The subject of series [5] is CYP1A2. Conditions: positive control 50 μM, CYP1A2, human primary hepatocytes.
In series [6] the target is CYP2B6 (Homo sapiens, UniProt P20813). Conditions: CYP2B6, positive control selective inhibitor, human liver microsomes.
Sequence of CYP2B6 (Homo sapiens, UniProt P20813) (P20813 whole entry): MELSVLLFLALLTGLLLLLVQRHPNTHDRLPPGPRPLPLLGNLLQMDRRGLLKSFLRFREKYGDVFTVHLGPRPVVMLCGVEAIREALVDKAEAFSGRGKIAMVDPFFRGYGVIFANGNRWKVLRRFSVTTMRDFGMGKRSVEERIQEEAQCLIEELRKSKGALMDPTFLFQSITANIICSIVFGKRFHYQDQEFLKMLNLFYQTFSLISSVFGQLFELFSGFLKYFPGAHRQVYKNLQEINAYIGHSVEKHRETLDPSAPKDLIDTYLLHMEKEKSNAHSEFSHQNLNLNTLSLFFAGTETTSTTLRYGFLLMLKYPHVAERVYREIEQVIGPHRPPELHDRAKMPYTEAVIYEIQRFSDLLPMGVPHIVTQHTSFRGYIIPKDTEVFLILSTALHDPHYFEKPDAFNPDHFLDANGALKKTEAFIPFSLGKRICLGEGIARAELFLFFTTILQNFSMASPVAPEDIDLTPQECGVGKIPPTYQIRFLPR
The target in series [7] is CYP2D6 (Homo sapiens, UniProt P10635). Description: CYP2D6 inhibition in human liver microsomes. Format: in vitro ADME. Conditions: CYP2D6, positive control selective inhibitor, human liver microsomes.
Sequence of CYP2D6 (P10635 whole entry): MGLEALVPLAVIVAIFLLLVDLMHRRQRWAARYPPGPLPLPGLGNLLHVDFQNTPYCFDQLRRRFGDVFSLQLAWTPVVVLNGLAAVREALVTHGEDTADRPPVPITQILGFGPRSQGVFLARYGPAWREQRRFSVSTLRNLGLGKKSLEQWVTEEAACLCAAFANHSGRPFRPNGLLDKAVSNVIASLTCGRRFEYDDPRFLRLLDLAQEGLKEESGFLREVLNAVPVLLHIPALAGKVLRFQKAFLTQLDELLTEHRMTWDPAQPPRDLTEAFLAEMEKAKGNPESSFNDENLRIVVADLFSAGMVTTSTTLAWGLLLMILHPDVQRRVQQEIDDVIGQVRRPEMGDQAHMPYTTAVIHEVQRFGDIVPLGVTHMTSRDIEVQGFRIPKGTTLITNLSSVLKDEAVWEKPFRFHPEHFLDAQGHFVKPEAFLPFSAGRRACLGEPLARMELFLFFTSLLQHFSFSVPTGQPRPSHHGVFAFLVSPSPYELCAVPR
Series [8] concerns CYP2B6. Conditions: positive control 1000 μM, CYP2B6, human primary hepatocytes.
Series [9] concerns the target CYP2C8 (Homo sapiens, UniProt P10632). The series can be described thus: CYP2C8 inhibition in human liver microsomes. The class given is in vitro ADME. Conditions: CYP2C8, positive control selective inhibitor.
The conditions of series [10]: cited from earlier work.
In series [11] the test system is LNCaP human prostate tumors. Description: Contrast-enhanced MRI of LNCaP prostate tumor xenografts in rats. The class given is in vivo, rat. Conditions: 0.1 mmol/kg IV, 3 T, n = 3. Summed up: (§1)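 Male rats carried subcutaneous flank xenografts of 4 × 10⁶ PC3 or 8 × 10⁶ LNCaP cells in Matrigel-PBS (1:1) and were imaged once tumours exceeded 100 mm³. Scans used 1 mm slices, 2 averages and a 128 × 128 matrix. The same tumour-bearing rats were reused across agents and doses, with a clinical Gd agent at 0.1 mmol Gd/kg as comparator.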

Series [12] has as its system PC3 human prostate cancer xenografts. Description: Contrast-enhanced MRI of PC3 prostate tumor xenografts in rats. The class given is in vivo, rat. Conditions: PC3 tumors in rats, 0.1 mmol/kg IV, 3 T, n = 6. Summed up: as §1

Sequence of EDB protein fragment (P02751 1271-1359 limits assumed): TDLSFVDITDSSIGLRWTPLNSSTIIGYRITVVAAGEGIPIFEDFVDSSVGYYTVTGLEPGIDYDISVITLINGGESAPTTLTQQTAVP
Sequence of CYP2C8 (P10632 whole entry): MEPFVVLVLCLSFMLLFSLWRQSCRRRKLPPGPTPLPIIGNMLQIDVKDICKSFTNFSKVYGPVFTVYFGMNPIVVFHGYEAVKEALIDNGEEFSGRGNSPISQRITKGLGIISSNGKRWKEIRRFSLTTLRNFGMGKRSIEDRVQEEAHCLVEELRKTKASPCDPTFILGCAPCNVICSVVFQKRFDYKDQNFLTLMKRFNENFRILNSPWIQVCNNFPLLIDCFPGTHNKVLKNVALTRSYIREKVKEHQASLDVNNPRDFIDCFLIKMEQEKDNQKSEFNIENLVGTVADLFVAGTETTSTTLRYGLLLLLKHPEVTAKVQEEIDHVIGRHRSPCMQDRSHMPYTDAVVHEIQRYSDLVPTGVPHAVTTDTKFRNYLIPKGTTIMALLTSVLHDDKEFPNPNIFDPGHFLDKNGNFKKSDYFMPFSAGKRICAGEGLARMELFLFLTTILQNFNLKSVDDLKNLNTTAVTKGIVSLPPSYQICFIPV

On to `C[C@]12CC[C@H]3[C@@H](CCC4=CC(=O)CC[C@@]43C)[C@@H]1CC[C@@H]2O` [testosterone, reference compound], for which the “remaining testosterone (systematic control)” value in series [1] was 11.4%. In addition, in series [2], the “remaining substrate in the positive control” value came out at 9.29%.
As for TVRTSAD [ZD2], the “binding affinity to the EDB fragment” value in [3] is reported as “moderate binding affinity”.
As for `Nc1ccc(S(=O)(=O)Nc2ccnn2-c2ccccc2)cc1` [sulfaphenazole, reference compound], in [4], the “enzyme activity decreased by” value amounted to 87.4%.
Regarding `COc1ccc2[nH]c([S+]([O-])Cc3ncc(C)c(OC)c3C)nc2c1` (centres unmarked) [omeprazole, reference compound], in series [5], the “increase of enzyme activity vs vehicle control” value is “about 40 fold” and the “increase of mRNA expression vs vehicle control” value is “about 62 fold”.
As for `S=P(N1CC1)(N1CC1)N1CC1` [thiotepa, reference compound], the “enzyme activity decreased by” value in series [6] is on record as 89.2%.
In the case of `C=C[C@H]1C[N@@]2CC[C@H]1C[C@@H]2[C@@H](O)c1ccnc2ccc(OC)cc12` [quinidine, reference compound], the “enzyme activity decreased by” value in [7] was 91.2%.
As to `O=c1ccc2ccc(O)cc2o1` [7-hydroxycoumarin], the “remaining substrate in the positive control” value in series [2] was found to be 18.8%.
As for `CCC1(c2ccccc2)C(=O)NC(=O)NC1=O` [phenobarbital, reference compound], in [8], the “increase of enzyme activity vs vehicle control” value is roughly 12 fold and the “increase of mRNA expression vs vehicle control” value is listed as roughly 14 fold.
For the molecule `CC(C)(O)c1ccccc1CC[C@@H](SCC1(CC(=O)O)CC1)c1cccc(/C=C/c2ccc3ccc(Cl)cc3n2)c1` [montelukast, reference compound], the “enzyme activity decreased by” value in series [9] is 80.0%.
Take `CC(O)CN1CCN(CC(=O)[O-])CCN(CC(=O)[O-])CCN(CC(=O)[O-])CC1.[Gd+3]` (centres unmarked) [Gadoteridol, gadoteridol]: the “r1 Relaxivity” value in series [10] (1.4 T, H2O) is 3.2 (H2O) mM^−1 s^−1; in series [10] (1.5 T, H2O) it was 2.9 (H2O) mM^−1 s^−1; in [10] (1.5 T, plasma) it was 4.1 mM⁻¹ s⁻¹; in series [10] (3.0 T, H2O), 2.8 (H2O) mM^−1 s^−1; in series [10] (3.0 T, plasma), 3.7 mM⁻¹ s⁻¹. Moreover, the CNR in [11] came to 1.79 ± 0.74; in series [12] (10 minutes postinjection), 1.32 ± 0.58; in [12] (30 minutes postinjection), 1.714 ± 0.69.
